The source of these data is ChEMBL document CHEMBL1135537, “Design, synthesis, and biological evaluation of indolequinone phosphoramidate prodrugs targeted to DT-diaphorase” (2002).

Test [1] relates to MIA PaCa-2. Put plainly: Growth inhibitory activity against PaCa-2 human solid tumor cell line using MTT assay. It counts as functional. The gist of the method:
(§1)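 MTT assay. Cells were seeded at (1-2) × 10^4 per well and left to attach for 24 h. Compound was taken up in DMSO and serially diluted in medium, keeping final DMSO at 1% or less, then exposed for 72 h. MTT was added for 4–5 h, formazan was dissolved in DMSO, and absorbance was read at 570 nm. GI50 was taken from percent-of-control versus concentration plots; each compound was assayed twice and the results averaged.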

In test [2] the test system is A549. Nature of the test: Growth inhibitory activity against A549 human solid tumor cell line using MTT assay. Type of test: functional. The gist of the method:
as §1
(In general: Formazan colour is commonly taken as a measure of viable cells.)

In test [3] the test system is UMUC3. Nature of the test: Growth inhibitory activity against UMUC3 human solid tumor cell line using MTT assay. Type of test: functional. The gist of the method:
as §1

Test [4] concerns BE. Nature of the test: Inhibitory concentration that reduces clonogenic survival by 2 log units (99%) 2-hour after drug treatment in BE human colon carcinoma cell line. Type of test: functional. The gist of the method:
(§2)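 Clonogenic assay. Exponentially growing cells at 1–1.2 × 10^5 cells/mL in serum-free MEM with 0.02 M HEPES were exposed for 2 h at 37 °C, 5% CO2, to five final concentrations. Ethanol was the vehicle at 1% final, with an ethanol-only control. Cells were then rinsed, plated at 2–3 densities in five replicates and grown 10 days. Crystal-violet-stained colonies of ≥50 cells were counted, and LC99 was read from log surviving fraction versus concentration. Runs were done at least twice and averaged.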

Test [5] relates to PC-3. Nature of the test: Growth inhibitory activity against human PC-3 cell line using MTT assay. Type of test: functional. The gist of the method: as §1
For test [6], the system named is HT-29. Nature of the test: Growth inhibitory activity against HT-29 human solid tumor cell line using MTT assay. Type of test: functional. The gist of the method:
as §1

The subject of test [7] is MDA-MB-231. Nature of the test: Growth inhibitory activity against human MDA-231 cell line using MTT assay. Type of test: functional. The gist of the method:
as §1

The test system of test [8] is HT-29. Put plainly: Inhibitory concentration that reduces clonogenic survival by 2 log units (99%) 2-hour after drug treatment in HT-29 human colon carcinoma cell line. Type of test: functional. The gist of the method: as §2
A short description of test [9]: Selectivity ratio of LC99 of BE to LC99 of HT-29. It counts as functional. The gist of the method:
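Ratio of the BE LC99 to the HT-29 LC99, both from a 2 h clonogenic exposure in serum-free MEM/HEPES with 1% ethanol vehicle. Colonies of ≥50 cells were counted after 10 days, and LC99 was taken from log surviving fraction versus concentration plots.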

Test [10] concerns A498. Put plainly: Growth inhibitory activity against A498-2LM human solid tumor cell line using MTT assay. It counts as functional. The gist of the method: as §1
The target of test [11] is NAD(P)H dehydrogenase [quinone] 1 (Homo sapiens) (UniProt P15559). Put plainly: Kinetic parameter Kcat was reported against DT-diaphorase. The gist of the method:
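Recombinant purified human DTD in Tris buffer (0.05 M, pH 7.6) with dithiothreitol (0.01 mM), NADH (1 mM), cytochrome c (55 μM) and varied indolequinone in DMSO. Run at 25 °C, started with enzyme, in triplicate. Cytochrome c reduction was followed at 550 nm, with no-enzyme background rates. kcat came from Hanes plots of initial linear rates (ε 1.85 × 10^4 M-1 cm-1). Values average ≥2 experiments.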

NAD(P)H dehydrogenase [quinone] 1 (Homo sapiens), sequence (P15559 whole entry): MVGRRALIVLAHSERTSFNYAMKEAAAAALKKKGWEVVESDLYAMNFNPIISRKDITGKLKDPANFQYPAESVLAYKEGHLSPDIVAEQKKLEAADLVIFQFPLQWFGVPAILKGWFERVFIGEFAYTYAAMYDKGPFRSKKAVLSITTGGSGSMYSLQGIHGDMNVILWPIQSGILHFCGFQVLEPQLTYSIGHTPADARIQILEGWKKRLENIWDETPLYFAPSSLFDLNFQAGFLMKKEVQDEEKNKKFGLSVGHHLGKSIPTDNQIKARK

Consider `COC1=CC(=O)c2c(c(COP(=O)(N(C)CCBr)N(C)CCBr)cn2C)C1=O`, for which the GI50 (commonly the concentration at which growth is held to half of that of the control) was 0.025 µM in test [1]; 0.023 µM in test [2]; 0.002 µM in test [3]; 0.066 µM in test [5]; 0.065 µM in test [6]; 0.04 µM in test [7]. This compound also came in with a GI50 in [10] of 0.34 µM. Besides, the values for the LC99 in test [4] and in [8] were 0.14 µM and 0.07 µM, respectively. In addition, the Selectivity in test [9] stood at 2.

For the compound `COC1=CC(=O)c2c(cc(COP(N)(=O)N(CCBr)CCBr)n2C)C1=O` (stereo unspecified), the GI50 in [1] was 0.015 µM; in test [2], 0.003 µM; in test [3], 0.002 µM; in test [5] it was 0.49 µM; in [6] it was 0.061 µM; in [7], 1.6 µM. It took 0.2 µM to inhibit growth in test [10] by half (GI50). Also, the LC99 worked out at 4.2 µM in [4] and 0.077 µM in test [8]. Further, the k cat in test [11] amounted to 1.6 s⁻¹. The Selectivity in test [9] is 65.

As for `COC1=CC(=O)c2c(cc(COP(=O)(N(C)CCBr)N(C)CCBr)n2C)C1=O`, the GI50 in test [1] worked out at 0.008 µM; in test [2], 1.7 µM; in test [3] it was 0.017 µM; in [5] it was 0.94 µM; in test [6], 0.2 µM; in test [7], 0.84 µM. In test [10], halving of growth (GI50) required 2.3 µM. For the same compound, the values for the LC99 in test [4] and in test [8] were 2 µM and 0.35 µM, respectively. Further, the k cat in [11] is 1.28 s⁻¹. The Selectivity in test [9] is 6.

With `COC1=CC(=O)c2c(c(COP(N)(=O)N3CCOCC3)cn2C)C1=O` (stereo unspecified), the GI50 in test [1] turned out to be 9.8 µM; in test [2] it was 12 µM; in [3], 8.2 µM; in test [5], 15 µM; in test [6] it was 7.7 µM; in test [7], 9.3 µM. Besides, growth in test [10] was halved (GI50) at 1.2 µM. The LC99 in test [4] and in test [8] was >100 µM in each case.

With `COC1=CC(=O)c2c(c(COC(C)=O)cn2C)C1=O`, the GI50 in [1] is 0.004 µM; in test [2], 0.44 µM; in [3], 0.007 µM; in test [5], 0.005 µM; in test [6] it was 0.003 µM; in [7] it was 0.25 µM. The compound also yielded a GI50 in test [10] of 0.037 µM. The LC99 in [4] was determined as 5.3 µM; in [8], 0.54 µM. Further, in [11], the k cat is 4 s⁻¹. In addition, in test [9], the Selectivity was 10.

For `COC1=CC(=O)c2c(cc(COC(C)=O)n2C)C1=O`, the GI50 in test [1] is 35 µM; in test [2], 26 µM; in test [3] it was 9.6 µM; in [5], > 38 µM; in test [6] it was 34 µM; in test [7], > 38 µM. Further, the concentration for 50% growth inhibition (GI50) in [10] came out at 34 µM. The LC99 in test [4] and in test [8] was >100 µM in each case. Also, in test [11], the k cat was 30 s⁻¹.

For the compound `COC1=CC(=O)c2c(cc(CO)n2C)C1=O`, the k cat in [11] worked out at 77 s⁻¹.

Consider `COC1=CC(=O)c2c(cc(COP(N)(=O)N(CCCl)CCCl)n2C)C1=O` (stereo unspecified), for which the GI50 in test [1] was 0.031 µM; in [2] it was 0.022 µM; in [3], 0.01 µM; in test [5], 0.26 µM; in [6], 0.21 µM; in test [7], 0.87 µM. The compound also displayed a GI50 in [10] of 0.98 µM. Also, the LC99 in [4] was found to be 7.6 µM; in [8], 0.11 µM. Further, in [11], the k cat was found to be 2.6 s⁻¹. Also, in test [9], the Selectivity was found to be 69.

As to `CC1=CC(=O)c2ccccc2C1=O`, the k cat in test [11] amounted to 960 s⁻¹.

The compound `COC1=CC(=O)c2c(c(CO)cn2C)C1=O` registered a k cat in test [11] of 136 s⁻¹.

For `COC1=CC(=O)c2c(c(COP(N)(=O)N(CCBr)CCBr)cn2C)C1=O` (stereo unspecified), the GI50 in test [1] is 0.22 µM; in test [2], 0.4 µM; in [3], 0.01 µM; in test [5], 0.65 µM; in test [6] it was 0.24 µM; in [7], 0.19 µM. Further, the GI50 in test [10] was found to be 1 µM. Besides, the LC99 in test [4] was 0.47 µM; in test [8] it was 0.24 µM. Further, the Selectivity in [9] was 2.

On to `COC1=CC(=O)c2c(cc(COP(N)(=O)N3CCOCC3)n2C)C1=O` (stereo unspecified), for which the GI50 worked out at 10 µM in test [1]; 45 µM in [2]; 10 µM in test [3]; 14 µM in test [5]; 15 µM in test [6]; 13 µM in test [7]. Further, halving of growth in test [10] (GI50) required 12 µM. Also, the LC99 in [4] and in test [8] was >100 µM throughout. The compound further yielded a k cat in [11] of 4.9 s⁻¹.
